Data published in ChEMBL document CHEMBL1154198, “Chemical genetics of Plasmodium falciparum” (Nature, 2010).

Tests used:
[1] = ST_JUDE: Cytotoxicity using luciferase to measure ATP as an indicator of the viability of human epithelial embryonic kidney cells (HEK293); format: toxicity, cell-based
Plasmodium falciparum [2] = assay: ST_JUDE: Cytotoxicity against Plasmodium falciparum V1/S; format: functional, organism-based
[3] = ST_JUDE: Cytotoxicity using luciferase to measure ATP as an indicator of the viability of human foreskin fibroblast cells (BJ); format: toxicity, cell-based
Leishmania major = assay: ST_JUDE: Cytotoxicity using Alamar Blue to measure viability of Leishmania major; format: functional, organism-based
How it was run: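 L. major promastigotes; drug susceptibility read with Alamar Blue.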

Toxoplasma gondii = assay: ST_JUDE: Growth inhibition of to Toxoplasma gondii, in human U-2OS cells, as measured by luciferase.; format: functional, organism-based; conditions: RH, U2OS
How it was run: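 T. gondii parasites engineered to express luciferase; drug sensitivity read by luminescence.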

Plasmodium falciparum [4] = assay: ST_JUDE: Plasmodium falciparum 3D7 EC50 (uM) as measured by SYBR green dye; format: functional, organism-based
Trypanosoma brucei = assay: ST_JUDE: Cytotoxicity using luciferase to measure ATP as an indicator of the viability of Trypanosoma brucei; format: functional, organism-based
[5] = ST_JUDE: Cytotoxicity using luciferase to measure ATP as an indicator of the viability of human epithelial hepatocellular carcinoma cells (HepG2); format: toxicity, cell-based
Plasmodium falciparum [6] = assay: ST_JUDE: Cytotoxicity against Plasmodium falciparum W2; format: functional, organism-based
Plasmodium falciparum [7] = assay: ST_JUDE: Cytotoxicity against Plasmodium falciparum 3D7; format: functional, organism-based
How it was run: (§1)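 Asexual P. falciparum grown in human erythrocytes, exposed to compounds for 72 h, and growth read as the DNA quantity in treated versus control cultures. Dose-response run at 12 concentrations from 10 μM to 5 nM.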

[8] = ST_JUDE: Cytotoxicity using luciferase to measure ATP as an indicator of the viability of human Burkitt''s lymphoma lymphoblast cells (Raji); format: toxicity, cell-based
Plasmodium falciparum [9] = assay: ST_JUDE: Cytotoxicity against Plasmodium falciparum Dd2; format: functional, organism-based
Plasmodium falciparum [10] = assay: ST_JUDE: Cytotoxicity against Plasmodium falciparum SB-A6; format: functional, organism-based
Plasmodium falciparum [11] = assay: ST_JUDE: Plasmodium falciparum K1 EC50 (uM) as measured by SYBR green dye; format: functional, organism-based
Plasmodium falciparum [12] = assay: ST_JUDE: Cytotoxicity against Plasmodium falciparum K1; format: functional, organism-based; how it was run: as §1
Plasmodium falciparum [13] = assay: ST_JUDE: Cytotoxicity against Plasmodium falciparum D10 transfected with yeast DHOD; format: functional, organism-based

SMILES: COc1ccc(C2CC(=O)C3=C(C2)NC(=O)CC3c2ccc(C(F)(F)F)cc2)cc1OC (stereo not drawn)
- EC50 [1]: > 47.5 µM
- EC50 (Plasmodium falciparum [2]): 1.19 µM
- EC50 [3]: > 47.5 µM
- EC50 (Leishmania major): > 20.3 µM
- EC50 (Toxoplasma gondii): > 26 µM
- EC50 (Plasmodium falciparum [4]): 0.599 µM
- EC50 (Trypanosoma brucei): > 45.5 µM
- EC50 [5]: > 47.5 µM
- EC50 (Plasmodium falciparum [6]): 0.417 µM
- EC50 (Plasmodium falciparum [7]): 2.15 µM
- EC50 [8]: > 47.5 µM
- EC50 (Plasmodium falciparum [9]): 0.894 µM
- EC50 (Plasmodium falciparum [10]): 1.09 µM
- EC50 (Plasmodium falciparum [11]): 0.872 µM
- EC50 (Plasmodium falciparum [12]): 1.59 µM
- EC50 (Plasmodium falciparum [13]): 1.11 µM

SMILES: CCc1ccccc1NC(=O)C1c2ccccc2C(=O)N(CC(C)C)C1c1cccs1 (stereo not drawn)
- EC50 [1]: > 43 µM
- EC50 (Plasmodium falciparum [2]): 1.15 µM
- EC50 [3]: > 43 µM
- EC50 (Leishmania major): > 18.4 µM
- EC50 (Toxoplasma gondii): > 23.6 µM
- EC50 (Plasmodium falciparum [4]): 0.511 µM
- EC50 (Trypanosoma brucei): 12.9 µM
- EC50 [5]: > 43 µM
- EC50 (Plasmodium falciparum [6]): 0.679 µM
- EC50 (Plasmodium falciparum [7]): 0.938 µM
- EC50 [8]: > 43 µM
- EC50 (Plasmodium falciparum [9]): 1.21 µM
- EC50 (Plasmodium falciparum [10]): 1.01 µM
- EC50 (Plasmodium falciparum [11]): 0.526 µM
- EC50 (Plasmodium falciparum [12]): 1.08 µM
- EC50 (Plasmodium falciparum [13]): 1.08 µM

SMILES: CCN(CC)CCN1C(=O)c2ccccc2NC1c1ccc(Cl)cc1 (stereo not drawn)
- EC50 [1]: > 42.9 µM
- EC50 (Plasmodium falciparum [2]): 1.14 µM
- EC50 [3]: > 42.9 µM
- EC50 (Leishmania major): > 18.4 µM
- EC50 (Toxoplasma gondii): > 23.5 µM
- EC50 (Plasmodium falciparum [4]): 0.578 µM
- EC50 (Trypanosoma brucei): > 41.1 µM
- EC50 [5]: > 42.9 µM
- EC50 (Plasmodium falciparum [6]): 1.95 µM
- EC50 (Plasmodium falciparum [7]): 2.18 µM
- EC50 [8]: > 42.9 µM
- EC50 (Plasmodium falciparum [9]): 1.12 µM
- EC50 (Plasmodium falciparum [10]): 2 µM
- EC50 (Plasmodium falciparum [11]): 0.526 µM
- EC50 (Plasmodium falciparum [12]): 1.67 µM
- EC50 (Plasmodium falciparum [13]): 1.87 µM

SMILES: C[N+](C)(C)c1nc(N2CCOCC2)nc(N(c2ccccc2)c2ccccc2)n1
- EC50 [1]: > 42.8 µM
- EC50 (Plasmodium falciparum [2]): 1.84 µM
- EC50 [3]: > 42.8 µM
- EC50 (Leishmania major): > 18.3 µM
- EC50 (Toxoplasma gondii): > 23.5 µM
- EC50 (Plasmodium falciparum [4]): 0.529 µM
- EC50 (Trypanosoma brucei): 5.59 µM
- EC50 [5]: > 42.8 µM
- EC50 (Plasmodium falciparum [6]): 5.82 µM
- EC50 (Plasmodium falciparum [7]): 0.396 µM
- EC50 [8]: 10.6 µM
- EC50 (Plasmodium falciparum [9]): 1.3 µM
- EC50 (Plasmodium falciparum [10]): 0.626 µM
- EC50 (Plasmodium falciparum [11]): 1.83 µM
- EC50 (Plasmodium falciparum [12]): 1.51 µM
- EC50 (Plasmodium falciparum [13]): 0.88 µM

SMILES: Cc1ccc(C)c(N2CCN(Cc3cc(Cl)ccc3O)CC2)c1
- EC50 [1]: > 35.9 µM
- EC50 (Plasmodium falciparum [2]): 0.328 µM
- EC50 [3]: > 35.9 µM
- EC50 (Leishmania major): > 15.4 µM
- EC50 (Toxoplasma gondii): > 19.7 µM
- EC50 (Plasmodium falciparum [4]): 0.725 µM
- EC50 (Trypanosoma brucei): > 34.4 µM
- EC50 [5]: > 35.9 µM
- EC50 (Plasmodium falciparum [6]): 1.01 µM
- EC50 (Plasmodium falciparum [7]): 0.496 µM
- EC50 [8]: > 35.9 µM
- EC50 (Plasmodium falciparum [9]): 0.323 µM
- EC50 (Plasmodium falciparum [10]): 0.535 µM
- EC50 (Plasmodium falciparum [11]): 0.261 µM
- EC50 (Plasmodium falciparum [12]): 0.195 µM
- EC50 (Plasmodium falciparum [13]): 0.549 µM

SMILES: CCCO/C(O)=C1\C(C)=NC2=C(C(=O)CC(c3ccc(OC)c(OC)c3)C2)C1c1cccc(Cl)c1 (stereo not drawn)
- EC50 [1]: > 37.7 µM
- EC50 (Plasmodium falciparum [2]): 0.518 µM
- EC50 [3]: > 37.7 µM
- EC50 (Leishmania major): > 16.2 µM
- EC50 (Toxoplasma gondii): > 20.7 µM
- EC50 (Plasmodium falciparum [4]): 0.535 µM
- EC50 (Trypanosoma brucei): 5.15 µM
- EC50 [5]: > 37.7 µM
- EC50 (Plasmodium falciparum [6]): 0.586 µM
- EC50 (Plasmodium falciparum [7]): 0.732 µM
- EC50 [8]: > 37.7 µM
- EC50 (Plasmodium falciparum [9]): 1.02 µM
- EC50 (Plasmodium falciparum [10]): 0.199 µM
- EC50 (Plasmodium falciparum [11]): 0.188 µM
- EC50 (Plasmodium falciparum [12]): 0.425 µM
- EC50 (Plasmodium falciparum [13]): 0.331 µM

SMILES: CCCO/C(O)=C1\C(C)=NC2=C(C(=O)CC(c3ccc(OC)c(OC)c3)C2)C1c1ccccc1Cl (stereo not drawn)
- EC50 [1]: > 39.1 µM
- EC50 (Plasmodium falciparum [2]): 0.066 µM
- EC50 [3]: > 39.1 µM
- EC50 (Leishmania major): > 16.7 µM
- EC50 (Toxoplasma gondii): > 21.4 µM
- EC50 (Plasmodium falciparum [4]): 0.0247 µM
- EC50 (Trypanosoma brucei): 9.3 µM
- EC50 [5]: > 39.1 µM
- EC50 (Plasmodium falciparum [6]): 0.017 µM
- EC50 (Plasmodium falciparum [7]): 0.0752 µM
- EC50 [8]: > 39.1 µM
- EC50 (Plasmodium falciparum [9]): 0.05 µM
- EC50 (Plasmodium falciparum [10]): 0.0262 µM
- EC50 (Plasmodium falciparum [11]): 0.0167 µM
- EC50 (Plasmodium falciparum [12]): 0.0371 µM
- EC50 (Plasmodium falciparum [13]): 0.0369 µM

SMILES: COC(=O)c1ccc(NC(=O)C2c3ccccc3C(=O)N(CC(C)C)C2c2cccs2)cc1 (stereo not drawn)
- EC50 [1]: > 38.7 µM
- EC50 (Plasmodium falciparum [2]): 1.73 µM
- EC50 [3]: > 38.7 µM
- EC50 (Leishmania major): > 16.6 µM
- EC50 (Toxoplasma gondii): > 21.2 µM
- EC50 (Plasmodium falciparum [4]): 0.998 µM
- EC50 (Trypanosoma brucei): 2.33 µM
- EC50 [5]: > 38.7 µM
- EC50 (Plasmodium falciparum [6]): > 9.94 µM
- EC50 (Plasmodium falciparum [7]): 1.16 µM
- EC50 [8]: > 38.7 µM
- EC50 (Plasmodium falciparum [9]): 1.25 µM
- EC50 (Plasmodium falciparum [10]): 2.26 µM
- EC50 (Plasmodium falciparum [11]): 1.22 µM
- EC50 (Plasmodium falciparum [12]): 1.52 µM
- EC50 (Plasmodium falciparum [13]): 1.36 µM
